ZTA DNA inh = counter-screen for EBNA-1 inhibitors: inhibitors of Epstein-Barr virus ZTA; AID 2234; P03206; inhibition, % at 11 µM; 0.15% of 320,000 active; ZTA-DNA binding, fluorescence polarization; in the data active = inhibition above about 33%
procasp3 activ = procaspase-3 (human) activation; recombinant procaspase-3 D3A, Ac-DEVD-pNA absorbance 405 nm; activation, % at 8.5 µM; 0.11% of 330,000 active; AID 463141;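 active = activation above the mean of all tested compounds plus 3 SD, cut at about 21% in these data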;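 also: 0% = DMSO alone and 100% = DMSO wells spiked with extra 5 µM PC-3 D3A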
Target sequence (P42574 whole entry D9A/D28A/D175A): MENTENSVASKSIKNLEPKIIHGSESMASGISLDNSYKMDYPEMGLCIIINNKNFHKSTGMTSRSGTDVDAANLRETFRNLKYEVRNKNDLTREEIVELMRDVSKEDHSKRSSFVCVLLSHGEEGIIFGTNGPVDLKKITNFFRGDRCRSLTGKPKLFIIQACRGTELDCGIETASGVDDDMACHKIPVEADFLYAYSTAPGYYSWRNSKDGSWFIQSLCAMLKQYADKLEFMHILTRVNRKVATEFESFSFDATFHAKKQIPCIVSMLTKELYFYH
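System: Procaspase-3 D3A mutant. Medium: Zinc-free 300 mM NaCl, 50 mM HEPES, 0.01% Triton X-100. Schedule: 1 h preincubation plus 2 h reaction at 25 °C. Measured by: 405 nm absorbance of p-nitroaniline, reads at 0 and 120 min. Read-out: percent activation relative to control range.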
GSTO1 inh = counter-screen for RBBP9 inhibitors: inhibitors of human GSTO1. inhibition, % at 5.96 µM. P78417. recombinant GSTO1, activity-based probe fluorescence polarization. 1.1% of 300,000 active. AID 1974;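 active = inhibition above the campaign mean inhibition plus 3 SD, cut at about 35% in these data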;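 also: 0% = GSTO1-1 with DMSO and 100% = wells lacking GSTO1-1 enzyme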
Target sequence (P78417 whole entry, looked up): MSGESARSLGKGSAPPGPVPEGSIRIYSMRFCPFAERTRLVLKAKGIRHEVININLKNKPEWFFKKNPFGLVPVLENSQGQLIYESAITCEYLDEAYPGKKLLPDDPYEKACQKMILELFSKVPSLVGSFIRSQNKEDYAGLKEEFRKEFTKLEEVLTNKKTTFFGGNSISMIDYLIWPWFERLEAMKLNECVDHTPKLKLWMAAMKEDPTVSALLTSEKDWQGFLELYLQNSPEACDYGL
EBNA-1 inh = blocks EBNA-1 binding to DNA; EBNA-1 DNA binding, fluorescence polarization; inhibition, % at 14.8 µM; 0.34% of 300,000 active; AID 1950; in the data active = inhibition above about 28%
proCasp7 act = counter-screen for procaspase-3 activators: activators of human procaspase-7; P55210; activation, % at 8.5 µM; AID 463210; 0.093% of 330,000 active; recombinant procaspase-7, Ac-DEVD-pNA absorbance 405 nm; D23A/D198A/D206A triple mutant, cannot self-cleave; scale: DMSO 0, 5 µM enzyme 100;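 active = percent activation above the screen-wide mean plus 3 SD, cut at about 25% in these data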
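Assay system: Uncleavable procaspase-7 mutant enzyme; Input: 2 µM procaspase-7 mutant as dispensed; Also added: DEVD-pNA substrate; Medium: Zinc-free HEPES pH 7.4 with 300 mM NaCl, 0.01% Triton X-100; Timing: 1 h compound preincubation, 2 h substrate cleavage, 25 °C; Measured by: Epi-absorbance of released pNA at 405 nm, two timepoints.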
Apaf1 inhib = blocks human Apaf-1 apoptosome activity; reconstituted apoptosome caspase-3 activity, DEVD-Rh110 fluorescence; inhibition, % at 20 µM; 0.71% of 330,000 active; O14727; active = inhibition of at least 40% at 20 µM;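 also: plate controls were DMSO wells for no effect and DEVD-CHO caspase inhibitor wells for full effect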
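System: Apoptosome proteins | Medium: Hepes pH 7.5 with detergent and BSA | Also added: Cytochrome c trigger plus (Z-DEVD)2-Rh110 caspase-3 substrate | Incubation: 30 min compound preincubation, 50 min activation, room temperature | Detection: Rhodamine 110 fluorescence at Ex 480/Em 540 nm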
GSTO1 inh conf = GSTO1 (human) inhibition, confirmation; shares compounds with GSTO1 inh; recombinant GSTO1, probe fluorescence polarization; inhibition, % at 5.96 µM; 54% of 2,400 active;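 active = inhibition above the primary screen's cutoff, its mean inhibition plus 3 SD, cut at about 35% in these data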;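 also: loss of polarization as inhibitors block binding of rhodamine sulfonate ester activity probe; 0% = GSTO1 with DMSO and 100% = wells lacking GSTO1 enzyme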
An asterisk follows results filed as active. A selection: hits, their analogues and other compounds. The true share with any hit is near 1.8%.

`O=C(Cc1ccc2c(c1)OCCO2)c1c(O)cc(O)cc1O` gave ZTA DNA inh -14, procasp3 activ 8, GSTO1 inh 51*, EBNA-1 inh -9, proCasp7 act -4, Apaf1 inhib -7 and GSTO1 inh conf 35.
`O=[N+]([O-])c1cc([N+](=O)[O-])c2c(=Nc3ccccc3)n(-c3ccccc3)n(O)c2c1` gave ZTA DNA inh 4, procasp3 activ 10, GSTO1 inh 46*, EBNA-1 inh -6, proCasp7 act 4, Apaf1 inhib 25 and GSTO1 inh conf 63*.
CC1(C)Oc2ccc3ccc(=O)oc3c2[C@@H](O)[C@H]1O was read as ZTA DNA inh 9, procasp3 activ 4, proCasp7 act -2 and Apaf1 inhib 3.
For CCCCCCCC1c2c(c(C)c(C)oc2=O)Oc2c(C)c(C)oc(=O)c21 the results were ZTA DNA inh -2, procasp3 activ 4, proCasp7 act -1 and Apaf1 inhib 9.
CCCC1NC(=S)N(C2CCCCC2)C1=O (configuration not stated) was read as ZTA DNA inh -6, procasp3 activ 0, GSTO1 inh 40*, EBNA-1 inh 6, proCasp7 act -2, Apaf1 inhib 10 and GSTO1 inh conf 3.
`CN(C)c1ccc(C=Nc2ccc(N(C)C)cc2)cc1` gave ZTA DNA inh active, procasp3 activ -7, GSTO1 inh 78*, EBNA-1 inh active, proCasp7 act -16, Apaf1 inhib 39 and GSTO1 inh conf 6.
For CCOC(=O)C1CCCN(C(=O)C(CCSC)NC(=O)COc2ccccc2)C1 (configuration not stated) the results were Apaf1 inhib 1.
For O=c1[nH]c(Cc2cccc(C(F)(F)F)c2)nc2ccccc12 the results were ZTA DNA inh 3, procasp3 activ 3, GSTO1 inh 6, EBNA-1 inh -1, proCasp7 act 3 and Apaf1 inhib -5.
Screening O=C(COC(=O)c1ccccc1)Nc1cccc(S(=O)(=O)N2CCCCC2)c1 returned Apaf1 inhib 12.
CCN1C(N(C)CCc2cccs2)=N[C@@H](c2ccccc2)C(C(=O)OC)=C1C was read as ZTA DNA inh 16, procasp3 activ 4, GSTO1 inh 1, EBNA-1 inh 5, proCasp7 act 14 and Apaf1 inhib 8.
CCOC(=O)C1CCCN(C(=O)C2CCN(S(=O)(=O)c3ccc4ccccc4c3)CC2)C1 (configuration not stated) was read as ZTA DNA inh -3, procasp3 activ 4, GSTO1 inh 0, EBNA-1 inh 0, proCasp7 act 9 and Apaf1 inhib 6.
`CCN(CC)CCNc1cc(C)nc2c1C(=O)C(=O)C=C2N1CCCCC1` gave ZTA DNA inh 6, procasp3 activ -1, GSTO1 inh 77*, EBNA-1 inh -1, proCasp7 act -7, Apaf1 inhib 40 and GSTO1 inh conf 45*.
For COC(=O)c1ccccc1NC(=O)c1ccccc1SC the results were ZTA DNA inh -17, procasp3 activ 1, GSTO1 inh 66*, EBNA-1 inh 14, proCasp7 act -2, Apaf1 inhib 11 and GSTO1 inh conf 6.
Screening CC(OC(=O)c1cc(O)c2ccccc2c1O)C(=O)Nc1ccc(C(N)=O)cc1 (configuration not stated) returned ZTA DNA inh -7, procasp3 activ -12, GSTO1 inh 48*, EBNA-1 inh -4, proCasp7 act 1, Apaf1 inhib 49* and GSTO1 inh conf 56*.
CCOC(=O)c1sc(N/N=C/c2ccc(N(C)C)cc2)nc1C was read as ZTA DNA inh -7, procasp3 activ -23, GSTO1 inh 5, EBNA-1 inh -14, proCasp7 act -18 and Apaf1 inhib -11.
O=C(c1[nH]ncc1-c1ccccc1)C1CO1 (configuration not stated) was read as ZTA DNA inh -7, procasp3 activ -1, GSTO1 inh 20, EBNA-1 inh -3, proCasp7 act -7 and Apaf1 inhib -17.
For O=C1Nc2ccccc2/C1=N\N=C\c1ccc(O)c(O)c1 the results were ZTA DNA inh 0, procasp3 activ 4, GSTO1 inh 69*, EBNA-1 inh 0, proCasp7 act 0, Apaf1 inhib 8 and GSTO1 inh conf 11.
`COc1cc(/C=C2/S/C(=N/S(=O)(=O)c3ccccc3)NC2=O)c([N+](=O)[O-])cc1OC` gave ZTA DNA inh 7, procasp3 activ 0, GSTO1 inh 41*, EBNA-1 inh 2, proCasp7 act 3, Apaf1 inhib 14 and GSTO1 inh conf 32.
Screening NC(CO)C(=O)NNCc1ccc(O)c(O)c1O (configuration not stated) returned ZTA DNA inh -10, procasp3 activ -24, GSTO1 inh 88*, EBNA-1 inh 1, proCasp7 act -25, Apaf1 inhib 51* and GSTO1 inh conf 72*.
ClC(Cl)(Cl)c1nc2ccccc2n2nncc12 was read as ZTA DNA inh -3, procasp3 activ 7, GSTO1 inh 64*, EBNA-1 inh -7, proCasp7 act -11, Apaf1 inhib 3 and GSTO1 inh conf 52*.
Cc1cc(C)c(NC(=O)COC(=O)c2ccc([N+](=O)[O-])s2)c(C)c1 was read as ZTA DNA inh 0, procasp3 activ 2, GSTO1 inh 6, EBNA-1 inh -19, proCasp7 act 8 and Apaf1 inhib 18.
`O=C(NNC(=O)C1C2C=CC(C2)C1C(=O)O)c1ccccc1O` (configuration not stated) gave ZTA DNA inh 8, procasp3 activ 6, GSTO1 inh 5, EBNA-1 inh 0, proCasp7 act 7 and Apaf1 inhib -2.
For CCN(CC)c1ccc(NS(=O)(=O)c2ccc(OC)cc2)cc1 the results were ZTA DNA inh -13, procasp3 activ -2, GSTO1 inh 56*, EBNA-1 inh -3, proCasp7 act -2, Apaf1 inhib 14 and GSTO1 inh conf 56*.
For COc1ccc(NS(=O)(=O)c2ccc(C(=O)N3CCC(C)CC3)cc2)cc1 the results were procasp3 activ 6, proCasp7 act 7 and Apaf1 inhib 1.
For COc1ccc(S(=O)(=O)Nc2c(O)ccc3ccccc23)cc1OC the results were ZTA DNA inh -1, procasp3 activ -13, GSTO1 inh 45*, EBNA-1 inh -4, proCasp7 act -8, Apaf1 inhib 11 and GSTO1 inh conf 8.

Screening results from PubChem BioAssay.
